Source: ChEMBL document CHEMBL1275449, “Potent in vitro antifungal activities of naturally occurring acetylenic acids” (Antimicrob Agents Chemother, 2008)
Converted amounts (≈) assume the structure as drawn. The source made the active and inactive calls. The rule behind the calls is not given here.

Tests used:
Nakaseomyces glabratus = experiment: Antifungal activity against Candida glabrata ATCC 90030 at 178.3 uM after 48 hrs by CLSI method; type: functional, organism-based
Outline: (§1)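 Candida inocula came from 24–72-h SD agar colonies suspended in saline. They were diluted by OD630 standard curve into RPMI 1640 (0.2% dextrose, 0.03% glutamine, 0.165 M MOPS, pH 7.0) to 1.5 × 10³ CFU/ml. Compounds were run as 11 twofold dilutions in 20% DMSO-saline, in duplicate, at 35°C for 48 h, with OD530 read before and after. Percent growth at the top concentration, IC50, MIC, and MFC (SD agar plating) were derived.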

Trichophyton rubrum [1] = experiment: Antifungal activity against Trichophyton rubrum ATCC MYA-4438 by CLSI method; type: functional, organism-based
Outline: (§2)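 Growth scraped from 1- to 6-week-old potato dextrose slants and filtered through Miracloth. Diluted in 5% Alamar blue-RPMI 1640 (MOPS pH 7.0) to 2.7 × 10⁴ CFU/ml. Eleven twofold dilutions in duplicate. Fluorescence at 544 nm excitation/590 nm emission read before and after 35°C, 5 days. IC50 fitted from percent growth. MIC taken as no detectable growth; MFC from clear or blue wells plated on PD agar.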

Candida albicans [2] = experiment: Antifungal activity against Fluconazole resistant Candida albicans clinical isolate 17 after 48 hrs by CLSI method; type: functional, organism-based
Outline: (§3)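 CLSI broth microdilution. Colonies from 24–72 h SD agar suspended in saline and sized by OD630 standard curve. Inoculum 1.5 × 10³ CFU/ml (final) in RPMI 1640 (0.2% dextrose, 0.03% glutamine, 0.165 M MOPS, pH 7.0). Twofold dilutions (11 levels) from 20% DMSO-saline, in duplicate. 35°C for 48 h, OD530 read before and after. IC50 fitted from % growth. MIC: no detectable growth. MFC: subculture onto SD agar.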

Candida albicans [3] = experiment: Antifungal activity against Candida albicans ATCC 90028 after 48 hrs by CLSI method; type: functional, organism-based; conditions: ATCC 90028, 48 h; outline: as §3
Candida albicans [4] = experiment: Antifungal activity against Fluconazole resistant Candida albicans isolate 17 at 178.3 uM after 48 hrs by CLSI method; type: functional, organism-based
Outline: (§4)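 Candida in CLSI broth microdilution. Saline colony suspension set to 1.5 × 10³ CFU/ml (final) in MOPS-buffered RPMI 1640, pH 7.0. Test agent given as twofold serial dilutions in 20% DMSO-saline, duplicate wells. 35°C for 48 h. Growth read as OD530 before and after incubation. Percent inhibition scored at the highest test concentration.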

Pichia kudriavzevii = experiment: Antifungal activity against Candida krusei ATCC 6258 after 48 hrs by CLSI method; type: functional, organism-based; conditions: ATCC 6258, 48 h; outline: as §1
Candida albicans [5] = experiment: Antifungal activity against Candida albicans ATCC 200955 after 48 hrs by CLSI method; type: functional, organism-based; conditions: ATCC 200955, 48 h; outline: as §3
Aspergillus fumigatus [6] = experiment: Antifungal activity against Aspergillus fumigatus ATCC 90906 at 178.3 uM after 48 hrs by CLSI method; type: functional, organism-based
Candida parapsilosis [7] = experiment: Antifungal activity against Candida parapsilosis ATCC 22019 at 178.3 uM after 48 hrs by CLSI method; type: functional, organism-based
Outline: (§5)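 Yeast suspensions made from 3-5 colonies off 24-72 h SD agar plates in saline. They were diluted by OD630 standard curve in RPMI 1640 (0.2% dextrose, 0.03% glutamine, 0.165 M MOPS, pH 7.0) to 1.5 × 10³ CFU/ml. Twofold dilutions (11 concentrations, 20% DMSO-saline) run in duplicate. OD530 read before and after 35°C, 48 h. Line values are top test concentrations; no-growth endpoints give MIC/MFC.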

Vero = experiment: Cytotoxicity against African green monkey Vero cells up to 32 uM by neutral red method; type: cell-based; conditions: chlorocebus sabaeus
Outline: (§6)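 Neutral red uptake cytotoxicity, top concentration 32 μM.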

Aspergillus niger = experiment: Antifungal activity against Aspergillus niger ATCC 16404 at 178.3 uM after 48 hrs by CLSI method; type: functional, organism-based
Candida albicans [8] = experiment: Antifungal activity against Candida albicans ATCC 14053 after 48 hrs by CLSI method; type: functional, organism-based; conditions: ATCC 14053, 48 h; outline: as §3
Candida albicans [9] = experiment: Antifungal activity against Fluconazole resistant Candida albicans isolate 1 at 178.3 uM after 48 hrs by CLSI method; type: functional, organism-based; outline: as §4
Cryptococcus neoformans [10] = experiment: Antifungal activity against Cryptococcus neoformans ATCC 66031 after 72 hrs by CLSI method; type: functional, organism-based; conditions: ATCC 66031, 72 h
Outline: (§7)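 SD broth replaced RPMI because growth in RPMI was poor; other CLSI conditions were kept. Inoculum was 1.5 × 10³ CFU/ml from colonies on SD agar, checked by plating. Twofold serial dilutions (11 concentrations) in 20% DMSO-saline were tested in duplicate. OD530 was read before and after incubation at 35°C for 72 h. Percent growth gave IC50; the MIC is the lowest concentration with no detectable growth.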

KB = experiment: Cytotoxicity against human KB cells up to 32 uM by neutral red method; type: cell-based; outline: as §6
Candida albicans [11] = experiment: Antifungal activity against Candida albicans ATCC 32354 after 48 hrs by CLSI method; type: functional, organism-based; conditions: ATCC 32354, 48 h; outline: as §3
Candida albicans [12] = experiment: Antifungal activity against Candida albicans ATCC 32354 at 178.3 uM after 48 hrs by CLSI method; type: functional, organism-based; outline: as §1
[13] = tested on: Trichophyton mentagrophytes; experiment: Antifungal activity against Trichophyton mentagrophytes ATCC MYA-4439 by CLSI method; type: functional, organism-based; outline: as §2
Mus musculus = experiment: Toxicity in mouse up to 34 umol/kg/day, ip for 3 days; type: organism-based; conditions: in vivo, 72 h
Candida albicans [14] = experiment: Antifungal activity against Candida albicans ATCC 60193 after 48 hrs by CLSI method; type: functional, organism-based; conditions: ATCC 60193, 48 h; outline: as §3
Trichophyton rubrum [15] = experiment: Antifungal activity against Trichophyton rubrum ATCC 10218 by CLSI method; type: functional, organism-based; outline: as §2
Aspergillus flavus = experiment: Antifungal activity against Aspergillus flavus ATCC 204304 at 178.3 uM after 48 hrs by CLSI method; type: functional, organism-based
[16] = tested on: Trichophyton mentagrophytes; experiment: Antifungal activity against Trichophyton mentagrophytes ATCC 9533 by CLSI method; type: functional, organism-based; outline: as §2
Cryptococcus neoformans [17] = experiment: Antifungal activity against Cryptococcus neoformans ATCC 66031 at 178.3 uM after 72 hrs by CLSI method; type: functional, organism-based; outline: as §7
Candida albicans [18] = experiment: Antifungal activity against Fluconazole resistant Candida albicans clinical isolate 1 after 48 hrs by CLSI method; type: functional, organism-based; outline: as §3
LLC-PK1 = experiment: Cytotoxicity against pig LLC-PK1 cells up to 32 uM by neutral red method; type: cell-based, Sus scrofa; outline: as §6
Candida tropicalis [19] = experiment: Antifungal activity against Candida tropicalis ATCC 750 at 178.3 uM after 48 hrs by CLSI method; type: functional, organism-based; outline: as §5
SK-MEL = experiment: Cytotoxicity against human SK-MEL cells up to 32 uM by neutral red method; type: cell-based; outline: as §6
Aspergillus fumigatus [20] = experiment: Antifungal activity against Aspergillus fumigatus ATCC 204305 at 178.3 uM after 48 hrs by CLSI method; type: functional, organism-based
Cryptococcus neoformans [21] = experiment: Antifungal activity against Cryptococcus neoformans ATCC 90113 at 178.3 uM after 72 hrs by CLSI method; type: functional, organism-based; outline: as §7
Candida tropicalis [22] = experiment: Antifungal activity against Candida tropicalis ATCC 750 after 48 hrs by CLSI method; type: functional, organism-based; conditions: ATCC 750, 48 h; outline: as §5
BT-549 = experiment: Cytotoxicity against human BT549 cells up to 32 uM by neutral red method; type: cell-based; outline: as §6
Candida albicans [23] = experiment: Antifungal activity against Candida albicans ATCC 60193 at 178.3 uM after 48 hrs by CLSI method; type: functional, organism-based; outline: as §1
Aspergillus fumigatus [24] = experiment: Antifungal activity against Aspergillus fumigatus ATCC 204305 after 48 h by CLSI method; conditions: ATCC 204305, 48 h
Candida albicans [25] = experiment: Antifungal activity against Candida albicans ATCC 200955 at 178.3 uM after 48 hrs by CLSI method; type: functional, organism-based; outline: as §1
Trichophyton rubrum [26] = experiment: Antifungal activity against Trichophyton rubrum ATCC MYA-4438 at 178.3 uM after 5 days by CLSI method; type: functional, organism-based
SK-OV-3 = experiment: Cytotoxicity against human SKOV3 cells up to 32 uM by neutral red method; type: cell-based; outline: as §6
Candida parapsilosis [27] = experiment: Antifungal activity against Candida parapsilosis ATCC 22019 after 48 hrs by CLSI method; type: functional, organism-based; conditions: Lodderomyces parapsilosis, ATCC 22019, 48 h; outline: as §5

Structure (SMILES): CCCCCCCCCCCC#CCCCCC(=O)O [6-OCTADECYNOIC ACID]
- Activity (Nakaseomyces glabratus): inactive
- IC50 (Trichophyton rubrum [1]): 1800 nM
- MIC (Trichophyton rubrum [1]): 5.6 µM (≈ 1.57 µg/mL)
- IC50 (Candida albicans [2]): 3600 nM
- MIC (Candida albicans [2]): 16.7 µM (≈ 4.68 µg/mL)
- IC50 (Candida albicans [3]): 2000 nM
- MFC (Candida albicans [3]): 11.1 µM (≈ 3.11 µg/mL)
- MIC (Candida albicans [3]): 2.8 µM (≈ 0.785 µg/mL)
- Activity (Candida albicans [4]): inactive
- IC50 (Pichia kudriavzevii): 3400 nM
- MIC (Pichia kudriavzevii): 5.6 µM (≈ 1.57 µg/mL)
- IC50 (Candida albicans [5]): 1900 nM
- MIC (Candida albicans [5]): 11.1 µM (≈ 3.11 µg/mL)
- Activity (Aspergillus fumigatus [6]): inactive
- Activity (Candida parapsilosis [7]): inactive
- Activity (Vero): Non-toxic
- Activity (Aspergillus niger): inactive
- IC50 (Candida albicans [8]): 1000 nM
- MFC (Candida albicans [8]): 5.6 µM (≈ 1.57 µg/mL)
- MIC (Candida albicans [8]): 2.8 µM (≈ 0.785 µg/mL)
- Activity (Candida albicans [9]): inactive
- IC50 (Cryptococcus neoformans [10]): 1400 nM
- Activity (KB): Non-toxic
- IC50 (Candida albicans [11]): 4000 nM
- MIC (Candida albicans [11]): 27.9 µM (≈ 7.82 µg/mL)
- Activity (Candida albicans [12]): inactive
- IC50 [13]: 1200 nM
- MFC [13]: 2.8 µM (≈ 0.785 µg/mL)
- MIC [13]: 2.8 µM (≈ 0.785 µg/mL)
- Activity (Mus musculus): Non-toxic
- IC50 (Candida albicans [14]): 3000 nM
- MIC (Candida albicans [14]): 5.6 µM (≈ 1.57 µg/mL)
- IC50 (Trichophyton rubrum [15]): 2700 nM
- MFC (Trichophyton rubrum [15]): 11.1 µM (≈ 3.11 µg/mL)
- MIC (Trichophyton rubrum [15]): 5.6 µM (≈ 1.57 µg/mL)
- Activity (Aspergillus flavus): inactive
- IC50 [16]: 1300 nM
- MFC [16]: 2.8 µM (≈ 0.785 µg/mL)
- MIC [16]: 2.1 µM (≈ 0.589 µg/mL)
- Activity (Cryptococcus neoformans [17]): inactive
- IC50 (Candida albicans [18]): 4200 nM
- MIC (Candida albicans [18]): 13.9 µM (≈ 3.9 µg/mL)
- Activity (LLC-PK1): Non-toxic
- Activity (Candida tropicalis [19]): inactive
- Activity (SK-MEL): Non-toxic
- Activity (Aspergillus fumigatus [20]): inactive
- Activity (Cryptococcus neoformans [21]): inactive
- IC50 (Candida tropicalis [22]): 6300 nM
- MIC (Candida tropicalis [22]): 111 µM (≈ 31.2 µg/mL)
- Activity (BT-549): Non-toxic
- Activity (Candida albicans [23]): inactive
- IC50 (Aspergillus fumigatus [24]): 18700 nM
- MIC (Aspergillus fumigatus [24]): 178 µM (≈ 50 µg/mL)
- Activity (Candida albicans [25]): inactive
- Activity (Trichophyton rubrum [26]): inactive
- Activity (SK-OV-3): Non-toxic

Structure (SMILES): OC(Cn1cncn1)(Cn1cncn1)c1ccc(F)cc1F [FLUCONAZOLE]
- IC50 (Trichophyton rubrum [1]): 2700 nM
- MIC (Trichophyton rubrum [1]): 6.4 µM (≈ 1.96 µg/mL)
- IC50 (Candida albicans [2]): 163000 nM
- IC50 (Candida albicans [3]): 800 nM
- MIC (Candida albicans [3]): 6.4 µM (≈ 1.96 µg/mL)
- IC50 (Pichia kudriavzevii): 126000 nM
- MIC (Pichia kudriavzevii): 163 µM (≈ 50 µg/mL)
- IC50 (Candida albicans [5]): 400 nM
- MIC (Candida albicans [5]): 1.3 µM (≈ 0.398 µg/mL)
- IC50 (Candida albicans [8]): 500 nM
- MIC (Candida albicans [8]): 1.3 µM (≈ 0.398 µg/mL)
- IC50 (Candida albicans [11]): 800 nM
- MIC (Candida albicans [11]): 5.7 µM (≈ 1.75 µg/mL)
- IC50 (Candida albicans [14]): 400 nM
- MIC (Candida albicans [14]): 0.6 µM (≈ 0.184 µg/mL)
- IC50 (Trichophyton rubrum [15]): 1800 nM
- MFC (Trichophyton rubrum [15]): 163 µM (≈ 50 µg/mL)
- MIC (Trichophyton rubrum [15]): 1.9 µM (≈ 0.582 µg/mL)
- IC50 (Candida parapsilosis [27]): 3400 nM
- MIC (Candida parapsilosis [27]): 10.2 µM (≈ 3.12 µg/mL)
- IC50 [16]: 29500 nM
- MIC [16]: 61.2 µM (≈ 18.7 µg/mL)
- IC50 (Candida albicans [18]): 800 nM
- MIC (Candida albicans [18]): 5.1 µM (≈ 1.56 µg/mL)
- IC50 (Candida tropicalis [22]): 4300 nM
- MIC (Candida tropicalis [22]): 15.3 µM (≈ 4.69 µg/mL)
